From ChEMBL document CHEMBL4428077, “Synthesis and Biological Evaluation of N-((1-(4-(Sulfonyl)piperazin-1-yl)cycloalkyl)methyl)benzamide Inhibitors of Glycine Transporter-1” (J Med Chem, 2016)
Blank lines part the entries; values can stand above or below the compound they belong to.

Columns and labels:
Cytochrome P450 2C19 = Cytochrome P450 2C19 (Homo sapiens, UniProt P33261); experiment: Inhibition of CYP2C19 (unknown origin); format: ADME
[1] = target: Voltage-gated inwardly rectifying potassium channel KCNH2 (Homo sapiens, UniProt Q12809); experiment: Inhibition of human ERG channel expressed in HEK293 cells by patch clamp assay; format: cell-based
In short: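 PatchXpress patch-clamp on HEK293 cells stably expressing hERG. Five-point concentration-response, n = 3.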

[2] = Apparent permeability from apical to basolateral side in human Caco2 cells; format: ADME, cell-based; details: Caco-2
In short: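 Caco-2 monolayer permeability measured in both the A-to-B and B-to-A directions and reported as P_app (×10⁻⁶ cm/s).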

[3] = Total clearance in Sprague-Dawley rat at 10 mg/kg, po or 2 mg/kg, iv administered as single dose measured up to 24 hrs post dose by LC-MS/MS analysis; format: ADME, organism-based; details: in vivo
In short: (§1)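 Groups of three drug-naive adult male Sprague–Dawley rats, single dose: IV 3.1 μmol/kg in 5% DMSO/10% Solutol in saline (5 mL/kg), or PO 15.7 μmol/kg in 5% Solutol/10% Captisol in 25 mM PBS adjusted to pH 2 with HCl. Plasma concentration–time data give the parameters; mean ± SD.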

[4] = Total clearance in cynomolgus monkey at 1 mg/kg, iv or 5 mg/kg, po measured up to 12 or 24 hrs post dose by LC-MS/MS analysis; format: ADME, organism-based, Macaca fascicularis; details: in vivo
In short: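 Three female cynomolgus monkeys per group, single dose: IV 1.5 μmol/kg in 5% DMSO/10% Solutol in saline, pH 6.5 (2 mL/kg), or PO 7.8 μmol/kg in 5% Solutol in 20% Captisol, 25 mM PBS, pH 2 (5 mL/kg). Parameters come from plasma concentration–time data; mean ± SD.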

[5] = Cmax in Sprague-Dawley rat plasma at 10 mg/kg, po administered as single dose by LC-MS/MS analysis; format: ADME, organism-based; set-up: dose 10 mg/kg, route oral
In short: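 Single-dose PK in drug-naive adult male Sprague−Dawley rats, n = 3 per group: 3.1 μmol/kg IV in 5% DMSO/10% Solutol in saline (5 mL/kg), or 15.7 μmol/kg PO in 5% Solutol/10% Captisol in 25 mM PBS, pH adjusted to 2 with HCl. Plasma parameters reported as mean ± SD.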

[6] = Tmax in Sprague-Dawley rat plasma at 10 mg/kg, po administered as single dose by LC-MS/MS analysis; format: ADME, organism-based; in short: as §1
[7] = AUClast in cynomolgus monkey plasma at 1 mg/kg, iv or 5 mg/kg, po measured up to 12 or 24 hrs post dose by LC-MS/MS analysis; format: ADME, organism-based, Macaca fascicularis
In short: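 Single-dose PK in female cynomolgus monkeys, n = 3 per group: 1.5 μmol/kg IV in 5% DMSO/10% Solutol in saline, pH 6.5 (2 mL/kg), or 7.8 μmol/kg PO in 5% Solutol in 20% Captisol, 25 mM PBS, pH 2 (5 mL/kg). Plasma parameters reported as mean ± SD.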

[8] = Drug level in po dosed Sprague-Dawley rat plasma measured 2 hrs post dose by LC-MS/MS analysis; format: ADME, organism-based; details: in vivo
[9] = Ratio of drug level in Sprague-Dawley rat brain to plasma at 3 to 10 mg/kg, po measured 2 hrs post dose by LC-MS/MS analysis; format: ADME, organism-based; details: read-out: BPR
In short: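 Drug-naive male Sprague–Dawley rats (n = 4–5/group) were dosed orally in 5% Solutol/10% Captisol in 25 mM PBS, pH 2, and euthanized by CO2 2 h post-dose. CSF (50–100 μL) was taken from the cisterna magna, and brain and plasma were collected; drug was measured in each matrix. Quantitation limit 1.0 ng/mL.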

[10] = Drug level in cynomolgus monkey plasma at 3 mg/kg, po measured at 1 hr post dose by LC-MS/MS analysis; format: ADME, organism-based, Macaca fascicularis
[11] = Drug level in cynomolgus monkey plasma at 3 mg/kg, po measured at 3 hrs post dose by LC-MS/MS analysis; format: ADME, organism-based, Macaca fascicularis
[12] = Drug level in cynomolgus monkey plasma at 3 mg/kg, po measured at 8 hrs post dose by LC-MS/MS analysis; format: ADME, organism-based, Macaca fascicularis
[13] = Drug level in cynomolgus monkey plasma at 10 mg/kg, po measured at 1 hr post dose by LC-MS/MS analysis; format: ADME, organism-based, Macaca fascicularis
In short: (§2)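 Cynomolgus monkeys (n = 3/group) fitted with subcutaneous CSF ports were dosed orally at 0.4−15.7 μmol/kg in 5% Solutol plus 20% Captisol in 25 mM PBS, pH 2. CSF (about 0.30 mL) and blood were sampled predose and at 0.5, 1, 2, 3, 4, 8, 12 and 24 h. Quantitation limit 1.0 ng/mL; mean ± SD.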

[14] = Drug level in cynomolgus monkey plasma at 10 mg/kg, po measured at 2 hrs post dose by LC-MS/MS analysis; format: ADME, organism-based, Macaca fascicularis; in short: as §2
[15] = Drug level in cynomolgus monkey CSF at 10 mg/kg, po measured at 0.5 hr post dose by LC-MS/MS analysis; format: ADME, organism-based, Macaca fascicularis, Cerebrospinal fluid; details: read-out: Drug uptake; in short: as §2
[16] = Drug level in cynomolgus monkey CSF at 10 mg/kg, po measured at 3 hrs post dose by LC-MS/MS analysis; format: ADME, organism-based, Macaca fascicularis, Cerebrospinal fluid; details: read-out: Drug uptake; in short: as §2
[17] = Drug level in cynomolgus monkey CSF at 0.3 to 3 mg/kg, po measured up to 24 hrs post dose by LC-MS/MS analysis; format: ADME, organism-based, Macaca fascicularis, Cerebrospinal fluid; details: in vivo, BLD = below limit of detection; in short: as §2
Rattus norvegicus = experiment: In vivo inhibition of glycine transporter-1 in Sprague-Dawley rat assessed as CSF glycine level at 100 mg/kg, po measured 2 hrs post dose by LC-MS/MS analysis relative to control; format: functional; set-up: scale not given: the % may be the effect or the level left
In short: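 Drug-naive Sprague-Dawley rats, n = 5 per group, given acute oral doses of 0.4-160.9 μmol/kg (0.3-100 mg/kg). Vehicle was Solutol 5% in 20% Captisol / 25 mM PBS, pH 2. Killed 2 h post-dose. CSF glycine was quantified by LC-MS/MS with a deuterated-glycine standard and expressed as % vehicle control, mean ± SEM. Two-way ANOVA with Tukey test.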

[18] = Drug level in Sprague-Dawley rat CSF at 30 mg/kg, po measured 2 hrs post dose by LC-MS/MS analysis; format: ADME, organism-based, Cerebrospinal fluid; details: read-out: Drug uptake
In short: (§3)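 Drug-naive Sprague−Dawley rats (n = 4−5/group) were dosed orally once in 5% Solutol plus 20% Captisol in 25 mM PBS, pH 2, and euthanized 2 h later by CO₂. CSF was drawn from the cisterna magna. Drug was measured in CSF, brain and plasma; data as mean ± SEM.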

[19] = Drug level in Sprague-Dawley rat brain at 30 mg/kg, po measured 2 hrs post dose by LC-MS/MS analysis; format: ADME, organism-based; details: read-out: Drug uptake; in short: as §3
[20] = Drug level in Sprague-Dawley rat brain at 3 mg/kg, po qd for 5 days measured 2 hrs post last dose by LC-MS/MS analysis; format: ADME, organism-based; details: read-out: Drug uptake
In short: (§4)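 Drug-naive Sprague−Dawley rats (n = 5/group) were dosed orally once daily for 5 days in 5% Solutol plus 20% Captisol in 25 mM PBS, pH 2, and sacrificed 2 h after the last dose. Drug was measured in CSF, brain and plasma; mean ± SEM.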

[21] = Drug level in Sprague-Dawley rat brain at 10 mg/kg, po qd for 5 days measured 2 hrs post last dose by LC-MS/MS analysis; format: ADME, organism-based; details: read-out: Drug uptake; in short: as §4

Chain of Cytochrome P450 2C19 (P33261 whole entry): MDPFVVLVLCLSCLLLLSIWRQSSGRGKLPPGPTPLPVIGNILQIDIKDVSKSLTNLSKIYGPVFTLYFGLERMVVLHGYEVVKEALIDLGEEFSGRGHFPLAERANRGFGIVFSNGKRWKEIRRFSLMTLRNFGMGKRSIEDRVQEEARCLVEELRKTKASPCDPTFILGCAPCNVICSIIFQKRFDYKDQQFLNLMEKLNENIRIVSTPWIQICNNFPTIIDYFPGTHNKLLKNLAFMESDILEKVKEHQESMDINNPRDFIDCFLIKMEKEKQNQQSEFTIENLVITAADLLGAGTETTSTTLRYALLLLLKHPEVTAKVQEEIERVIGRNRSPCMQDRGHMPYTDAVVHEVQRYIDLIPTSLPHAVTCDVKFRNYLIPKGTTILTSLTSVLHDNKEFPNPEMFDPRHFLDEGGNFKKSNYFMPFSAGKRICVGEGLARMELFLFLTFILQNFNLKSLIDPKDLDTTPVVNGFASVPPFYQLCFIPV
Chain of Voltage-gated inwardly rectifying potassium channel KCNH2 (Q12809 whole entry): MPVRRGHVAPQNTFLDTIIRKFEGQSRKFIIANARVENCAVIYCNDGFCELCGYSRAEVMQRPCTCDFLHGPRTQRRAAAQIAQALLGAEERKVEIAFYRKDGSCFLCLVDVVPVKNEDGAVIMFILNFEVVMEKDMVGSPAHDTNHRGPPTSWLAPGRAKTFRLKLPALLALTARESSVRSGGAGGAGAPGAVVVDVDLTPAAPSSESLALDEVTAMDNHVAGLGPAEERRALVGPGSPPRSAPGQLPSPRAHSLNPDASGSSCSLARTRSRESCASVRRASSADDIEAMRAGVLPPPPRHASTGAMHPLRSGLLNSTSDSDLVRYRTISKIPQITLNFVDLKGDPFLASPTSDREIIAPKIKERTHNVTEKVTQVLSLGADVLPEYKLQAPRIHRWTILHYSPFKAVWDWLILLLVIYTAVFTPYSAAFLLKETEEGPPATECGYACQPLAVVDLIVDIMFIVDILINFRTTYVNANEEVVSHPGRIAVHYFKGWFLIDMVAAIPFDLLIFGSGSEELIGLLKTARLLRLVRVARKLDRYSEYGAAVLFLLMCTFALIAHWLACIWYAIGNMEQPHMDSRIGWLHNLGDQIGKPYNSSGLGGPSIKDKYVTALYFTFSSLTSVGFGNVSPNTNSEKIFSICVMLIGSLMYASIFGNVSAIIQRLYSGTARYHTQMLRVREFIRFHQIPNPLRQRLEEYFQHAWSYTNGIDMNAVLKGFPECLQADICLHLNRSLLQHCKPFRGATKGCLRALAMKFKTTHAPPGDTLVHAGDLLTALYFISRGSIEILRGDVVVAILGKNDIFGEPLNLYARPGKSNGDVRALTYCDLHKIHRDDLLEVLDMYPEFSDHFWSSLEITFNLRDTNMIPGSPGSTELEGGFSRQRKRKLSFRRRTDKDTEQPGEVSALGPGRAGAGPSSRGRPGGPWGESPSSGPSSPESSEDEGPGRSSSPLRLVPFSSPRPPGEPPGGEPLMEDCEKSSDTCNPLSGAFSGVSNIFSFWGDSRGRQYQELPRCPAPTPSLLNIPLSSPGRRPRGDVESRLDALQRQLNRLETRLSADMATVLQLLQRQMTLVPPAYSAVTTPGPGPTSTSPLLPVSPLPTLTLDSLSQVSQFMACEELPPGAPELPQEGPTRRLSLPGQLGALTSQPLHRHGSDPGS

IC50 (Cytochrome P450 2C19): > 7.2 µM | Papp A→B [2]: 23.9 ×10⁻⁶ cm/s | clearance [3]: 23.3 mL/min/kg | clearance [4]: 24.9 mL/min/kg | Cmax [5]: 352 ng/mL | Tmax [6]: 2.67 h | AUC(0-t) at 24 h [7]: 690 ng·h/mL | Drug uptake [8]: Dose-dependent effect | Kp at 2 h [9]: 0.1 to 0.2 | concentration at 1 h [10]: 3.6 ng/mL | concentration at 3 h [11]: 5.7 ng/mL | concentration at 8 h [12]: 2 ng/mL | concentration at 1 h [13]: 203 ng/mL | concentration at 2 h [14]: 222 ng/mL | concentration at 0.5 h [15]: 1.8 ng/mL | concentration at 3 h [16]: 11.3 ng/mL | Drug uptake [17]: Bld
SMILES: CC(NC(=O)c1ccc(C(F)(F)F)cc1Cl)C1(N2CCN(S(=O)(=O)c3cn(C)nn3)CC2)CCC(F)(F)CC1.Cl (single isomer, unassigned; (+))
IC50 [1]: 20.2 µM

concentration at 2 h [18]: 8.3 nM | concentration at 2 h [19]: 66.8 nM | concentration at 2 h [20]: 44.8 nM | concentration at 2 h [21]: 69.4 nM
SMILES: Cl.Cn1cc(S(=O)(=O)N2CCN(C3(CNC(=O)c4ccc(C(F)(F)F)cc4Cl)CCC(F)(F)CC3)CC2)nn1
Activity (Rattus norvegicus): 329.1%
